Assay results published in ChEMBL document CHEMBL4359856, “Strategies to develop selective CB2 receptor agonists from indole carboxamide synthetic cannabinoids” (Eur J Med Chem, 2019).

Experiments:
Cannabinoid receptor 1 [1] = target: T1, Cannabinoid receptor 1 (Homo sapiens, UniProt P21554); test: Agonist activity at human CB1 receptor expressed in AtT-20 cells at 1 uM measured every 2 secs for 2 mins by FLIPR assay relative to control; type: cell-based
Outline: (§1)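 After vehicle subtraction, the change was taken as % of baseline. The final DMSO concentration was ≤0.1%. EC50 came from four-parameter concentration–response fits. Each experiment was run in duplicate, with at least three independent experiments; values are mean ± SEM.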

Cannabinoid receptor 2 [2] = target: T2, Cannabinoid receptor 2 (Homo sapiens, UniProt P34972); test: Agonist activity at human CB2 receptor expressed in AtT-20 cells measured every 2 secs for 2 mins by FLIPR assay; type: cell-based; outline: as §1
T2 sequence (P34972 whole entry): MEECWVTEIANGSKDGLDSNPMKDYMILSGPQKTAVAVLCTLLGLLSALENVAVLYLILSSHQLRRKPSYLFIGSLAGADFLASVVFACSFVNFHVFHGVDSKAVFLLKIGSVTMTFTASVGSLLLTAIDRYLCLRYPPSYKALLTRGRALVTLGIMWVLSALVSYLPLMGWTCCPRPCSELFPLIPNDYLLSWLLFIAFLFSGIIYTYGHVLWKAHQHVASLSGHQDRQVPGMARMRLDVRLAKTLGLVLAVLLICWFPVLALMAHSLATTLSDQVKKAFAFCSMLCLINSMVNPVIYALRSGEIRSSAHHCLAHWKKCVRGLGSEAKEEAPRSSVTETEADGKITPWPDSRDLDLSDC

Cannabinoid receptor 1 [3] = target: T1, Cannabinoid receptor 1; test: Agonist activity at human CB1 receptor expressed in AtT-20 cells measured every 2 secs for 2 mins by FLIPR assay; type: cell-based; outline: as §1
Cannabinoid receptor 2 [4] = target: T2, Cannabinoid receptor 2; test: Agonist activity at human CB2 receptor expressed in AtT-20 cells at 1 uM measured every 2 secs for 2 mins by FLIPR assay relative to control; type: cell-based
Outline: as §1, with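 “In AtT-20 cells stably expressing human CB1 or CB2, membrane-potential dye fluorescence (530/565 nm) was recorded at 37 °C. After” for “After”, “fits. […]” for “fits.”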

Cannabinoid receptor 1 [5] = target: T1, Cannabinoid receptor 1; test: Agonist activity at human CB1 receptor expressed in AtT-20 cells at 10 uM measured every 2 secs for 2 mins by FLIPR assay relative to control; type: cell-based; conditions: read-out: Activity
Cannabinoid receptor 2 [6] = target: T2, Cannabinoid receptor 2; test: Agonist activity at human CB2 receptor expressed in AtT-20 cells at 10 uM measured every 2 secs for 2 mins by FLIPR assay relative to control; type: cell-based
[7] = Selectivity index, ratio of EC50 for human CB1 receptor expressed in AtT-20 cells to EC50 for human CB2 receptor expressed in AtT-20 cells

T1 sequence (P21554 whole entry): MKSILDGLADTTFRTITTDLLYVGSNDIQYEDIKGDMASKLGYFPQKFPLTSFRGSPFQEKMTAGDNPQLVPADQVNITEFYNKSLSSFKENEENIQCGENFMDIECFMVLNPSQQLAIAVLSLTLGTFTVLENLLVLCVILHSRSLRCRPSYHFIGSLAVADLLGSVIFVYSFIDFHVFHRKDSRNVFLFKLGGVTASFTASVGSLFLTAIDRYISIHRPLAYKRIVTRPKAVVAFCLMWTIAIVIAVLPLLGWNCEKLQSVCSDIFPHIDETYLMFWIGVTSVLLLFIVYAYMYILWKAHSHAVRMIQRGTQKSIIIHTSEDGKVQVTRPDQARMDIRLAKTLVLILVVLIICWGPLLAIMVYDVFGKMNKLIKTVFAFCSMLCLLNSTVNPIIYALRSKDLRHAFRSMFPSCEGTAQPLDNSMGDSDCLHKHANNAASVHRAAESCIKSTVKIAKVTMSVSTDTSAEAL

Structure (SMILES) | Emax at 1 µM (Cannabinoid receptor 1 [1]) [%] | EC50 (Cannabinoid receptor 2 [2]) [µM] | EC50 (Cannabinoid receptor 1 [3]) [µM] | Emax (Cannabinoid receptor 2 [4]) [%] | activity at 10 µM (Cannabinoid receptor 1 [5]) [%] | Activity (Cannabinoid receptor 2 [6]) [%] | Ratio EC50 [7]
CC(C)(NC(=O)c1cn(CCCCCO)c2ncccc12)c1ccccc1 | 110 | 0.152 | 0.466 | 95 |  |  | 
CC(C)(NC(=O)c1cc2ccccc2n1CCCCCO)c1ccccc1 |  | 0.217 |  | 88 | < 50 |  | 
CCCCCn1c(C(=O)NC(C)(C)c2ccccc2)cc2ccccc21 |  |  |  |  | < 50 |  | 
CCCCCn1cc(C(=O)NC23CC4CC(CC(C4)C2)C3)c2ccccc21 | 108 | 0.096 | 0.074 | 85 |  |  | 
COC(=O)[C@@H](NC(=O)c1cc2ccccc2n1CCCCCO)C(C)(C)C |  |  |  |  | < 50 | < 50 | 
COC(=O)[C@@H](NC(=O)c1cn(CCCCCO)c2ncccc12)C(C)(C)C | 99 | 0.019 | 0.234 | 96 |  |  | 
CCCCCn1c(C(=O)N[C@H](C(=O)OC)C(C)(C)C)cc2ccccc21 |  |  |  |  | < 50 |  | 
CCCCCn1cc(C(=O)N[C@H](C(=O)OC)C(C)(C)C)c2cccnc21 | 103 | 0.0043 | 0.0017 | 102 |  |  | 
CC(C)(C)[C@H](NC(=O)c1cc2ccccc2n1CCCCC(F)F)C(N)=O |  | 5.46 |  | 128 | < 50 |  | 
CC(C)[C@H](NC(=O)c1cc2ccccc2n1CCCCCO)C(N)=O |  |  |  |  | < 50 | < 50 | 
CC(C)(C)[C@H](NC(=O)c1cn(CCCCCO)c2ncccc12)C(N)=O | 98 | 0.05 | 0.491 | 96 |  |  | 
CCCCCCC(C)(C)c1ccc([C@@H]2C[C@H](O)CC[C@H]2CCCO)c(O)c1 |  |  |  | 106 |  |  | 
CCCCCn1nc(C(=O)NC23CC4CC(CC(C4)C2)C3)c2cccnc21 | 97 | 0.122 | 0.824 | 104 |  |  | 7
CCCCCn1cc(C(=O)N[C@H](C(=O)OC)C(C)C)c2cccnc21 | 97 | 0.015 | 0.056 | 98 |  |  | 
CCCCCn1cc(C(=O)NC(C)(C)c2ccccc2)c2cccnc21 | 106 | 0.104 | 0.035 | 96 |  |  | 
CC(C)(C)[C@H](NC(=O)c1cc2ccccc2n1CCCCCO)C(N)=O |  |  |  |  | < 50 |  | 
O=C(NC12CC3CC(CC(C3)C1)C2)c1cn(CCCCCO)c2ncccc12 |  | 0.049 | > 10 | 93 | < 50 |  | 
CCCCCn1cc(C(=O)NC23CC4CC(CC(C4)C2)C3)c2cccnc21 | 75 | 0.043 | 0.152 | 101 |  |  | 3.5
CCCCCn1c(C(=O)N[C@H](C(N)=O)C(C)C)cc2ccccc21 |  | 0.741 |  | 74 | < 50 |  | 
COC(=O)[C@@H](NC(=O)c1cc2ccccc2n1CCCCCO)C(C)C |  |  |  |  | < 50 | < 50 | 
CCCCCn1c(C(=O)N[C@H](C(N)=O)C(C)(C)C)cc2ccccc21 |  | 0.189 | > 10 | 73 | < 50 |  | 
CCCCCn1c(C(=O)NC23CC4CC(CC(C4)C2)C3)cc2ccccc21 |  |  |  |  | < 50 |  | 
CCCCCn1c(C(=O)N[C@H](C(=O)OC)C(C)C)cc2ccccc21 |  | 0.713 |  | 74 | < 50 |  | 
CCCCCn1cccc2c(C(=O)NC34CC5CC(CC(C5)C3)C4)cnc1-2 |  |  |  |  | < 50 | < 50 | 
CCCCCn1cc(C(=O)N[C@H](C(N)=O)C(C)(C)C)c2cccnc21 | 110 | 0.005 | 0.004 | 94 |  |  | 
CCCCCn1c(C(=O)NC23CC4CC(CC(C4)C2)C3)cc2cccnc21 |  |  |  |  | < 50 | < 50 | 
CCCCCn1cc(C(=O)N[C@H](C(N)=O)C(C)C)c2cccnc21 | 117 | 0.058 | 0.121 | 103 |  |  | 
